Assay results as given in ChEMBL document CHEMBL1154006, “Optimisation of a series of potent, selective and orally bioavailable GlyT1 inhibitors” (Bioorg Med Chem Lett, 2009).

Columns and labels:
[1] = Half life in Sprague-Dawley rat at 0.1 mg/kg, iv and 1 mg/kg, po; type: ADME, organism-based; conditions: in vivo
How it was run: (§1)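 Six male Sprague-Dawley rats were used. Three received 0.1 mg/kg i.v. and three received 1 mg/kg p.o.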

[2] = Metabolic stability in rat liver microsomes assessed as parent compound turnover at 1 uM after 15 mins; type: ADME, Microsome; conditions: read-out: Stability
How it was run: (§2)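 Test compounds at 1 μM incubated at 37 °C for 15 min with liver microsomes (rat, dog or human) at 0.5 mg/ml protein. Cosolvent was 0.99% MeCN + 0.01% DMSO. Read-out is % turnover of parent.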

[3] = Bioavailability in Sprague-Dawley rat at 0.1 mg/kg, iv and 1 mg/kg, po; type: ADME, organism-based; conditions: in vivo; how it was run: as §1
[4] = molecular target: T1, Sodium- and chloride-dependent glycine transporter 1 (Homo sapiens, UniProt P48067); test: Inhibition of [3H]glycine uptake at human glycine transporter 1 expressed in human JAR cells after 3 hrs by scintillation counting; type: cell-based
T1 sequence (P48067 whole entry): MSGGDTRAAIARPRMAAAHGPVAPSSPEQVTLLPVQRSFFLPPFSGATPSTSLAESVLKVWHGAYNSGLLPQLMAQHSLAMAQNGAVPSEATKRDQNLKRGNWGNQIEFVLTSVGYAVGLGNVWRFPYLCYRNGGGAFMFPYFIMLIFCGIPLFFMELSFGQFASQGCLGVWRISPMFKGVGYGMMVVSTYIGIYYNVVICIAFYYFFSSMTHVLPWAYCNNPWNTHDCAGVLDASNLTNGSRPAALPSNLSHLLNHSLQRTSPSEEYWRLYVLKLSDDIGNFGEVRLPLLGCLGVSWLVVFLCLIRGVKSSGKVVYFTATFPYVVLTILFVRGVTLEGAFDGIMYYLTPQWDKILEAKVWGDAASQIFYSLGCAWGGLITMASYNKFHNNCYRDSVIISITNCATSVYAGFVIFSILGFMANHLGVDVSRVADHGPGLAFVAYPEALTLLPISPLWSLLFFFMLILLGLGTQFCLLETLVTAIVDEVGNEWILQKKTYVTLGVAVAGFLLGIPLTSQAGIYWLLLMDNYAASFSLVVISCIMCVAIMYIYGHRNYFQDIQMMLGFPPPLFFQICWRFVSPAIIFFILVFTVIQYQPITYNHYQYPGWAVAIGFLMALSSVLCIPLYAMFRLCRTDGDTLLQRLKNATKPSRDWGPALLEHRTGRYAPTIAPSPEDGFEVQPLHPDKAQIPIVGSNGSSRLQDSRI

[5] = Metabolic stability in human liver microsomes assessed as parent compound turnover at 1 uM after 15 mins; type: ADME, Microsome; conditions: read-out: Stability; how it was run: as §2
[6] = Volume of distribution at steady state in Sprague-Dawley rat at 0.1 mg/kg, iv and 1 mg/kg, po; type: ADME, organism-based; conditions: in vivo, read-out: Vdss; how it was run: as §1
Rattus norvegicus = test: In vivo occupancy of glycine transporter 1 in rat; type: functional
[7] = Plasma clearance in Sprague-Dawley rat at 0.1 mg/kg, iv and 1 mg/kg, po; type: ADME, organism-based; how it was run: as §1
Mus musculus = test: Ex vivo occupancy of glycine transporter 1 in po dosed mouse; type: functional
[8] = Metabolic stability in dog liver microsomes assessed as parent compound turnover at 1 uM after 15 mins; type: ADME, Canis lupus familiaris, Microsome; conditions: read-out: Stability; how it was run: as §2
[9] = molecular target: T2, Sodium- and chloride-dependent glycine transporter 2 (Homo sapiens, UniProt Q9Y345); test: Inhibition of human glycine transporter 2
T2 sequence (Q9Y345 whole entry): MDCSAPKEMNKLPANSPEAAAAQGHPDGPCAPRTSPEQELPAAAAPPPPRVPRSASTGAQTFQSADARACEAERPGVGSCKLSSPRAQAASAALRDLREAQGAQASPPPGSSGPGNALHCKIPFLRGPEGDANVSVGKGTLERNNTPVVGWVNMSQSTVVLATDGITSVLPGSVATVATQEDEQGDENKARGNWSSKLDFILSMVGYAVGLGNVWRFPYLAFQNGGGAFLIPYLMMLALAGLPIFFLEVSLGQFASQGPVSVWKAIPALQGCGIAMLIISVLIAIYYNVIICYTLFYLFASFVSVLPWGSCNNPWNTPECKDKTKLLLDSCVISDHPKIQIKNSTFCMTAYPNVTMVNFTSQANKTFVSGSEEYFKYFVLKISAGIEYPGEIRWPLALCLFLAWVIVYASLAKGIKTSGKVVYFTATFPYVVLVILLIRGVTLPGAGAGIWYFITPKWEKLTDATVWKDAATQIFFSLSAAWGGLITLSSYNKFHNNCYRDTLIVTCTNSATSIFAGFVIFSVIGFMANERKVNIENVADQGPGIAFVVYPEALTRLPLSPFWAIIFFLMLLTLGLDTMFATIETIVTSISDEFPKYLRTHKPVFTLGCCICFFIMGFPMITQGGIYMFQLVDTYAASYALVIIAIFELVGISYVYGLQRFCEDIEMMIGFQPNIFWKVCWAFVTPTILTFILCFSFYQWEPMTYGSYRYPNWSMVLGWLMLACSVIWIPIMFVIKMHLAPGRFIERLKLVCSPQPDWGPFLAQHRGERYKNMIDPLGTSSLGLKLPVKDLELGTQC

[10] = Volume of distribution in Sprague-Dawley rat at 0.1 mg/kg, iv and 1 mg/kg, po; type: ADME, organism-based; conditions: in vivo; how it was run: as §1
[11] = Clearance in Sprague-Dawley rat at 0.1 mg/kg, iv and 1 mg/kg, po; type: ADME, organism-based; conditions: in vivo; how it was run: as §1
[12] = molecular target: T3, Sodium- and chloride-dependent glycine transporter 1 (Homo sapiens) (UniProt P48067); test: Inhibition of [3H]glycine uptake at human glycine transporter 1 expressed in human JAR cells at 3 uM after 3 hrs by scintillation counting; type: cell-based
T3 sequence (whole entry): T1 sequence (P48067 whole entry)

| SMILES | metabolised at 0.25 h, 1 µM [2] [%] | IC50 [4] [nM] | metabolised at 0.25 h, 1 µM [5] [%] | metabolised at 0.25 h, 1 µM [8] [%] | further results |
| --- | --- | --- | --- | --- | --- |
| Cn1cc(S(=O)(=O)[C@H]2CC[C@@](CNC(=O)c3ccc(Cl)cc3Cl)(CC3CC3)CC2)nn1 | 23 | 1.89 | 28 |  | half-life [1]: 1.8 h; bioavailability [3]: 59%; Vd [6]: 2.3 L/kg; Occ50 (Rattus norvegicus): 2.2 mg/kg; clearance [7]: 16 mL/min/kg |
| Cn1cc(S(=O)(=O)N2CCC(CNC(=O)c3ccc(Cl)cc3Cl)(c3ncccc3F)CC2)nn1 | 6 | 0.65 | 20 | 17 | half-life [1]: 0.3 h; Occ50 (Mus musculus): 7.5 mg/kg; bioavailability [3]: 3%; IC50 [9]: > 10000 nM |
| CCn1cc(S(=O)(=O)N2CCC(CNC(=O)c3ccc(Cl)cc3Cl)(CC3CC3)CC2)nn1 |  | 28.2 |  |  |  |
| Cn1cc(S(=O)(=O)N2CCC(CNC(=O)c3ccc(Cl)cc3Cl)(CC3CC3)CC2)nn1 | 88 | 0.32 | 43 | 34 | half-life [1]: 1.1 h; Occ50 (Mus musculus): <1 mg/kg; bioavailability [3]: 27%; Vd [10]: 2.2 L/kg; clearance [11]: 39 mL/min/kg; IC50 [9]: > 10000 nM |
| O=C(NCC1(c2ncccc2F)CCN(S(=O)(=O)c2cccs2)CC1)c1ccc(Cl)cc1Cl | 98 | 125 |  | 72 |  |
| O=C(NCC1(c2ncccc2F)CCN(S(=O)(=O)c2ccc(Cl)s2)CC1)c1ccc(Cl)cc1Cl |  |  |  |  | inhibition [12]: 20% |
| Cn1cc(S(=O)(=O)N2CCC(CNC(=O)c3ccc(Cl)cc3Cl)(CC3CC3)CC2)cn1 | 5 | 10.3 | 10 | 38 | IC50 [9]: > 10000 nM |
| CCn1cc(S(=O)(=O)N2CC(CNC(=O)c3ccc(Cl)cc3Cl)(CC3CC3)C2)nn1 | 65 | 2.58 | 45 | 44 |  |
| Cn1cc(S(=O)(=O)[C@H]2CC[C@](CNC(=O)c3ccc(Cl)cc3Cl)(CC3CC3)CC2)nn1 | 10 | 5.44 | 28 |  | half-life [1]: 1.1 h; bioavailability [3]: 105%; Vd [6]: 2.6 L/kg; Occ50 (Rattus norvegicus): 3.4 mg/kg; clearance [7]: 34 mL/min/kg |
| Cn1cnc(S(=O)(=O)N2CCC(CNC(=O)c3ccc(Cl)cc3Cl)(CC3CC3)CC2)n1 |  |  |  |  | inhibition [12]: 13% |
| Cn1ncnc1S(=O)(=O)N1CCC(CNC(=O)c2ccc(Cl)cc2Cl)(CC2CC2)CC1 |  | 314 |  |  |  |
| O=C(NCC1(c2ncccc2F)CCN(S(=O)(=O)c2cccnc2)CC1)c1ccc(Cl)cc1Cl | 99 | 11.6 | 99 | 96 |  |
| O=C(NCC1(c2ncccc2F)CCN(S(=O)(=O)CC2CC2)CC1)c1ccc(Cl)cc1Cl | 78 | 2 | 21 | 20 |  |
| O=C(NCC1(CC2CC2)CN(S(=O)(=O)c2c[nH]nn2)C1)c1ccc(Cl)cc1Cl |  | 871 |  |  |  |
| O=C(NCC1(CC2CC2)CCN(S(=O)(=O)c2cn(CC(F)(F)F)nn2)CC1)c1ccc(Cl)cc1Cl |  | 502 |  |  |  |
| O=C(NCC1(c2ncccc2F)CCN(S(=O)(=O)Cc2ccccc2)CC1)c1ccc(Cl)cc1Cl |  |  |  |  | inhibition [12]: 33% |
| Cc1nc(S(=O)(=O)N2CCC(CNC(=O)c3ccc(Cl)cc3Cl)(c3ncccc3F)CC2)cn1C |  |  |  |  | inhibition [12]: 31% |
| O=C(NCC1(c2ncccc2F)CCN(S(=O)(=O)c2ccccc2)CC1)c1ccc(Cl)cc1Cl |  |  |  |  | inhibition [12]: 38% |
| Cn1cc(S(=O)(=O)N2CC(CNC(=O)c3ccc(Cl)cc3Cl)(CC3CC3)C2)nn1 | 88 | 0.1 | 32 | 24 |  |
| Cn1cc(S(=O)(=O)N2CC(CNC(=O)c3ccc(Cl)cc3Cl)(c3ncccc3F)C2)cn1 | 56 | 2.95 | 25 | < 5 |  |
| Cn1cnnc1S(=O)(=O)N1CCC(CNC(=O)c2ccc(Cl)cc2Cl)(CC2CC2)CC1 |  | 124 |  |  |  |
| Cn1ncc(S(=O)(=O)N2CC(CNC(=O)c3ccc(Cl)cc3Cl)(CC3CC3)C2)n1 |  | 132 |  |  |  |
| Cn1cnc(S(=O)(=O)N2CCC(CNC(=O)c3ccc(Cl)cc3Cl)(c3ncccc3F)CC2)c1 | 30 | 1.74 |  | 21 | IC50 [9]: > 10000 nM |
| Cn1nncc1S(=O)(=O)N1CC(CNC(=O)c2ccc(Cl)cc2Cl)(CC2CC2)C1 |  | 185 |  |  |  |
| CCCS(=O)(=O)N1CCC(CNC(=O)c2ccc(Cl)cc2Cl)(c2ncccc2F)CC1 | 73 | 4.33 | 23 | 25 |  |
| Cn1cc(S(=O)(=O)N2CC(CNC(=O)c3ccc(Cl)cc3Cl)(c3ncccc3F)C2)nn1 | 15 | 0.31 | 22 | 5 |  |
| Cn1cc(S(=O)(=O)N2CC(CNC(=O)c3ccc(Cl)cc3Cl)(CC3CC3)C2)cn1 | 17 | 3.62 | 21 | 70 | half-life [1]: 2.4 h; Occ50 (Mus musculus): 3.8 mg/kg; bioavailability [3]: 48%; clearance [7]: 46 mL/min/kg; IC50 [9]: > 10000 nM |
| Cn1cc(S(=O)(=O)N2CCC(CNC(=O)c3ccc(Cl)cc3Cl)(c3ncccc3F)CC2)cn1 | 55 | 5.43 | 42 | 24 | IC50 [9]: > 10000 nM |
